Source: PubChem (several laboratories)
Most compounds without a hit are left out; they make up all but 3.1% or so of the library.
aDG glyco up – alpha-DG glycosylation activation. Pro5-aDG cells, alpha-DG glycosylation AlphaScreen (IIH6); 0% Pro5, 100% B10-LARGE cell signal. activation, % at 10 µM. actives 0.22% (n = 360,000);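 active = activation of at least 8% versus controls, or a plate z-score of at least 8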;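 also: Pro5 are CHO cells carrying HIG-tagged alpha-DG that lacks glycosylation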
ADAM17 inh – ADAM17 inhibition, QFRET primary screen; actives 0.83% (n = 370,000); P78536; inhibition, % at 6.95 µM; recombinant ADAM17, EDANS/DABCYL FRET peptide cleavage;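 active = inhibition above the mean of compounds lying between control limits plus 3 SD, set per campaign, cut at about 8.5% in these data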
Target sequence (P78536 215-824 limits assumed): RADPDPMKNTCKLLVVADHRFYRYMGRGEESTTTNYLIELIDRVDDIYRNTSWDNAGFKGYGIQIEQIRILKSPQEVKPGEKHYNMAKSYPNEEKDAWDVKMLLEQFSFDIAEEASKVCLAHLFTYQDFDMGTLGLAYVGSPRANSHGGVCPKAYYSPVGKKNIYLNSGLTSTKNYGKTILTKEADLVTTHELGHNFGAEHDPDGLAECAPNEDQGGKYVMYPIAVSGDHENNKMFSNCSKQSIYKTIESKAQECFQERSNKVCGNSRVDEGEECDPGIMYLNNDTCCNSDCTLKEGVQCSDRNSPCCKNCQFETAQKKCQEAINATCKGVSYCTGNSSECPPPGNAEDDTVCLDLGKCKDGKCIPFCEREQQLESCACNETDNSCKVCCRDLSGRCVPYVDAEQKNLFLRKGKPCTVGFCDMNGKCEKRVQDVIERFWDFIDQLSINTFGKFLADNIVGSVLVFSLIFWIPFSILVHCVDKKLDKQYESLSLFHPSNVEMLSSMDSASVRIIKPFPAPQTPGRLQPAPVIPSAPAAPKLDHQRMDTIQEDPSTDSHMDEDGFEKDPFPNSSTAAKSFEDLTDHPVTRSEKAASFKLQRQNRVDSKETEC
MPTP inh – permeability transition pore inhibition | isolated mouse mitochondria, Ca2+ swelling absorbance, 30 min | inhibition, % at 10 µM | actives 1.4% (n = 360,000);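 active = inhibition of 50% or more, scaled per plate between neutral and stimulator controls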
V-ATPase pHluor – regulators of yeast V-ATPase proton transport; S. cerevisiae, pHLuorin cytosolic pH fluorescence; response, % at 10 µM; actives 0.37% (n = 350,000); AID 504577; in the data active = response mostly above about 7.3%, no sharp cut-off; inactive = mostly below about 5.4%; also: actives read high
Lipid droplet – modulators of hepatic lipid droplet formation | AML12 mouse hepatocytes, oleate lipid droplets, BODIPY imaging | inhibition, % at 6.5 µM | actives 0.4% (n = 240,000);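 active = lipid droplet intensity inhibited by at least 50%, with more than 500 cells counted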
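Material – mouse AML12 hepatocyte cell line, fixed after treatment · Compound dosing – one dose, 6.5 µM compound · Times – compound with oleate, overnight · Measured by – Image-based BODIPY and DAPI two-channel analysis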
ADAM10 inh – inhibitors of human ADAM10; recombinant ADAM10, EDANS/DABCYL FRET peptide cleavage, 3 h; inhibition, % at 7 µM; actives 0.62% (n = 370,000);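 active = inhibition above a per-campaign cutoff equal to the mean of compounds falling between control-based bounds plus 3 SD, cut at about 20% in these data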
Rh123 counter – mitochondrial membrane potential, counter-screen | inhibition, % at 10 µM | shares compounds with MPTP inh | isolated mitochondria, Rhodamine 123 fluorescence | actives 78% (n = 5,000); in the data active = inhibition above about 22%
MPTP abs DR – MPTP inhibition, dose response swelling confirmation; isolated mitochondria swelling, absorbance; shares compounds with MPTP inh; actives 58% (n = 780); IC50, µM; in the data active = IC50 below about 20 µM
MPTP cs DR – counter-screen for mitochondrial permeability transition pore inhibitors, dose response | shares compounds with MPTP inh | IC50, µM | AID 651564 | actives 49% (n = 780) | isolated mitochondria counterscreen, fluorescence read-out; in the data active = IC50 below about 80 µM
Hits are given with their value; – = inactive; · = no result given.

SMILES	aDG glyco up	ADAM17 inh	MPTP inh	V-ATPase pHluor	Lipid droplet	ADAM10 inh	Rh123 counter	others
[O-]/C(=C(\C(=S)Nc1cccc2ccccc12)[n+]1cccc(CO)c1)c1ccc(Cl)s1	–	–	–	–	–	–	·
O=C(NNC(=S)NC(=O)c1sc2ccccc2c1Cl)c1ccc(Cl)cc1	–	–	108	–	–	–	–
Clc1ccc2c(N/N=C/c3ccc(Br)cc3)ccnc2c1	–	–	88	–	–	–	74
CCCn1c(SCC(=O)Nc2nc3ccccc3s2)nc2c1c(=O)n(C)c(=O)n2C	–	–	85	–	–	–	–	MPTP abs DR=19;MPTP cs DR=14
C=CCNC(=S)N(C)[C@H]1C[C@H]2c3[nH]c4cccc(-c5cccc(F)c5)c4c3CCN2C(=O)[C@H]1[C@H](C)O	·	–	·	·	·	–	·
CCc1ccc(-c2nn(-c3ccccc3)cc2C2SCC(=O)N2Cc2ccco2)cc1 (stereo unspecified)	–	–	–	–	–	–	·
N#CCCn1c(SCC(=O)NCc2ccco2)nc2ccccc21	–	–	74.3	–	–	–	–	MPTP abs DR=–;MPTP cs DR=–
C=CCn1c(COc2ccc(Cl)cc2)nnc1SCC(=O)c1ccccc1	·	–	·	·	·	–	·
COCCCNC(=O)C[C@H]1C[C@@]2(C(=O)OC)C(=C[C@H](C(C)(C)C)O[C@@H]2C)N(Cc2ccco2)C1=O	·	–	·	·	·	–	·
O=C(Nc1nc(-c2ccc(F)cc2)cs1)C1CCN(C(=O)c2ccc(F)cc2)CC1	–	–	64	–	·	–	78
O=C(Nc1ccc([N+](=O)[O-])cc1)c1cc(Cl)sc1Cl	–	–	89	–	–	–	85
CCN(CC)CCNC(=O)c1cc2c(-c3ccc(Cl)cc3)nn(C)c2s1	–	–	85.7	–	·	–	–
CC1CCN(c2nc3nonc3nc2Nc2ccc(F)cc2)CC1	–	–	73.2	–	–	–	75.4
COc1ccc(CCNC(=O)c2cccs2)cc1OC	–	–	–	–	–	–	·
COc1ccccc1NC(=S)NNC(=S)Nc1ccc(OC(F)F)cc1	–	–	97	–	–	–	81
COc1ccc(CNC(=O)CSc2nc3c([nH]2)c(=O)n(C)c(=O)n3C)cc1	·	–	·	·	·	–	·
COc1ccc(NC(=S)Nc2ccc3nsnc3c2)cc1	7.8	–	60	–	–	–	78
O=C(/C(Br)=C/Nc1cc(Cl)ccc1Cl)C(F)(F)F	–	–	95.9	–	–	–	93.5
CCOC(=O)N1CCC(=NNc2ccnc3cc(Cl)ccc23)CC1	–	–	–	–	–	–	·
CC(C)[C@@H]1CN=C(N)N1C[C@@H]1CCCN1C[C@H](C)N1C[C@@H](Cc2ccccc2)N(CCc2ccc(Cl)c(Cl)c2)C1=N	–	·	–	–	·	·	·
CS(=O)(=O)NCCNc1ncc(C(F)(F)F)cc1Cl	–	–	–	–	–	–	·
CCCCN1C(=N)N([C@@H](C)CN2CCC[C@H]2CN2C(N)=NC[C@H]2CC(C)C)C[C@H]1Cc1ccccc1	–	–	67	–	·	–	–	MPTP abs DR=9;MPTP cs DR=–
Oc1ccc(Nc2ccnc3cc(Cl)ccc23)cc1	–	–	–	–	–	–	·
CCCNC(=S)N1CCN(c2nc(-c3ccc(C)cc3)cs2)CC1	–	–	99.0	–	–	–	80.6
NC(=O)c1c(-c2ccc(Cl)cc2Cl)csc1NC(=O)Cc1ccccc1	–	–	103	–	–	–	90
SMILES	aDG glyco up	ADAM17 inh	MPTP inh	V-ATPase pHluor	Lipid droplet	ADAM10 inh	Rh123 counter	others
COc1cccc(NC(=O)c2cccs2)c1	–	–	–	–	–	–	·
COc1ccc(Cn2ccc3ccc(-c4ccc5ccn(C(=O)C6CC6)c5c4)cc32)cc1	·	–	·	·	·	–	·
COC(=O)[C@]12C[C@H](CC(=O)NCc3cccs3)C(=O)N(Cc3cccc4ccccc34)C1=C[C@H](C(C)(C)C)O[C@@H]2C	·	–	·	·	·	–	·
C[C@H]1[C@H](NC(=O)c2ccc(C(C)(C)C)cc2)CC[C@@]23CCCN2C(=O)CCC[C@@H]13	·	–	·	·	·	–	·
CCCn1c(=O)[nH]c(=O)c2c1nc(-c1ccc(OC(F)F)c(OC)c1)n2CCOC	–	–	80	–	–	–	–	MPTP abs DR=–;MPTP cs DR=–
CC(=O)c1cc(-c2ccc([N+](=O)[O-])cc2)c(=O)n2c1CCC2	·	–	·	·	·	–	·
CCCCNC(=O)C1(C(=O)c2ccc(OC)cc2)CC(C(=O)OCC)=NO1 (stereo unspecified)	·	–	·	·	·	–	·
C/C(C=NNC(=O)c1cc(-c2ccc(Cl)cc2)n[nH]1)=C\c1ccccc1	·	–	·	·	·	–	·
COc1ccc(Cn2c(C)c(C)c(C#N)c2NC(=O)Nc2ccc(Cl)cc2)cc1	–	–	93.5	–	·	–	77.5
O=C(/C=C/c1ccccc1)NC(NC(=S)Nc1cccc(Cl)c1)C(Cl)(Cl)Cl (stereo unspecified)	–	–	93	–	·	–	84
COc1ccc(NC(=O)CSc2nnc(-c3n[nH]c4c3CCC4)n2N)cc1	·	–	·	·	·	–	·
Cc1ccc(S(=O)(=O)N2[C@@H](c3ccc(Cl)cc3)C(C(=O)O)=CC[C@H]2c2cccc(Cl)c2)cc1	–	–	–	–	·	–	·
COC(=O)c1c(Cc2ccccc2Cl)c[nH]c1C	–	–	55	–	–	–	24
Fc1ccccc1Cn1ccc2ccc(-c3ccc4ccn(Cc5ccccc5)c4c3)cc21	·	–	·	·	·	–	·
COC(=O)c1cc(OC)c(OC)cc1NC(=S)Nc1cccc(Cl)c1	–	–	91	–	·	–	110
C[C@@H]1OC(C2CCCCC2)N(C)[C@H]2C[C@H]3c4[nH]c5c(-c6ccc7c(c6)OCO7)cccc5c4CCN3C[C@@H]12 (stereo partly specified)	·	–	·	·	·	–	·
O=C(Nc1ccc(F)cc1)Nc1nnc(COc2ccccc2F)s1	–	–	83	–	–	–	83
Cc1ccc(NC(=O)Nc2nnc(-c3ccncc3)s2)cc1C	–	–	87	–	–	–	79
COC(=O)c1sccc1NC(=O)Nc1ccc(Cl)c(Cl)c1	–	–	103	–	–	–	107
Cc1nn(-c2cccc(Cl)c2)c2nc(C(F)(F)F)[nH]c(=O)c12	–	–	98.2	–	–	–	53.1
CCCCCCc1cc2cc(/C(N)=N/NC(=O)c3ccncc3)c(=O)oc2cc1O	–	–	–	–	·	–	·
S=C(NCc1cccs1)Nc1cccc(Cl)c1	–	·	91	–	–	·	98
